Reference: ChEMBL document CHEMBL5724801, “EUbOPEN Chemogenomics Library - Multiplex” (2024)
Several values for one entry are separate records, joined by “and”; a condition that tells them apart may be missing. Equal entries are not always repeated.

System: HEK-293T
Assay: Multiplex assay against HEK293T
Assay type: toxicity, cell-based
Conditions: human
How it was run: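 On a CQ1 microscope at 37°C and 5% CO2, live cells were imaged after compound addition. They had been stained at seeding with Hoechst33342, BioTracker Green Microtubule Cytoskeleton Dye, MitoTracker Red and Annexin V Alexa Fluor 680. CellPathfinder machine-learning gating assigned cells to Hoechst high-intensity objects or normal cells, normal cells to healthy, pyknosed or fragmented nuclei, and pyknosed cells to mitotic or apoptotic. Tubulin, mitochondrial-mass and membrane-permeability phenotypes are per cents of healthy-nucleus cells.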

[1] = 12 h, 1 µM, compound concentration 1 uM
[2] = 12 h, 10 µM, compound concentration 10 uM
[3] = 24 h, 1 µM, compound concentration 1 uM
[4] = 24 h, 10 µM, compound concentration 10 uM
[5] = 48 h, 1 µM, compound concentration 1 uM
[6] = 48 h, 10 µM, compound concentration 10 uM

## CC(C)c1noc(N2CCC(COc3ccc(-c4ccc(S(C)(=O)=O)cc4)nc3)CC2)n1 [GSK-1292263]
[1]
  Population Apoptotic (%): 37% and 25%
  Population Fragmented Nuclei (%): 8% and 6%
  Population Healthy Nuclei (%): 78% and 86%
  Population Hoechst High Intensity Objects (%): 5% and 6%
  Population Membrane Permeable-Phenotype (%): 0%
  Population Mitochondria Different-Phenotype (%): 42% and 53%
  Population Mitotic Cells (%): 62% and 74%
  Population Normal (%): 94% and 93%
  Population Pyknosed Nuclei (%): 12% and 7%
  Population Tubulin-Different-Phenotype (%): 32% and 13%
  Total Cell Count: 440 and 522
[2]
  Population Apoptotic (%): 50% and 43%
  Population Fragmented Nuclei (%): 6% and 7%
  Population Healthy Nuclei (%): 71% and 78%
  Population Hoechst High Intensity Objects (%): 13% and 16%
  Population Membrane Permeable-Phenotype (%): 0%
  Population Mitochondria Different-Phenotype (%): 69% and 77%
  Population Mitotic Cells (%): 50% and 56%
  Population Normal (%): 86% and 83%
  Population Pyknosed Nuclei (%): 22% and 13%
  Population Tubulin-Different-Phenotype (%): 55% and 40%
  Total Cell Count: 311 and 279
[3]
  Population Apoptotic (%): 23% and 25%
  Population Fragmented Nuclei (%): 8% and 7%
  Population Healthy Nuclei (%): 78% and 82%
  Population Hoechst High Intensity Objects (%): 5% and 3%
  Population Membrane Permeable-Phenotype (%): 0%
  Population Mitochondria Different-Phenotype (%): 27% and 29%
  Population Mitotic Cells (%): 76% and 74%
  Population Normal (%): 94% and 96%
  Population Pyknosed Nuclei (%): 12% and 9%
  Population Tubulin-Different-Phenotype (%): 25% and 9%
  Total Cell Count: 545 and 608
[4]
  Population Apoptotic (%): 64% and 46%
  Population Fragmented Nuclei (%): 8% and 11%
  Population Healthy Nuclei (%): 79% and 74%
  Population Hoechst High Intensity Objects (%): 8% and 10%
  Population Membrane Permeable-Phenotype (%): 0%
  Population Mitochondria Different-Phenotype (%): 58% and 59%
  Population Mitotic Cells (%): 35% and 53%
  Population Normal (%): 91% and 89%
  Population Pyknosed Nuclei (%): 12% and 13%
  Population Tubulin-Different-Phenotype (%): 49% and 28%
  Total Cell Count: 384 and 354
[5]
  Population Apoptotic (%): 22% and 23%
  Population Fragmented Nuclei (%): 10%
  Population Healthy Nuclei (%): 81% and 83%
  Population Hoechst High Intensity Objects (%): 3% and 1%
  Population Membrane Permeable-Phenotype (%): 1%
  Population Mitochondria Different-Phenotype (%): 23% and 14%
  Population Mitotic Cells (%): 77% and 76%
  Population Normal (%): 96% and 98%
  Population Pyknosed Nuclei (%): 8% and 5%
  Population Tubulin-Different-Phenotype (%): 14% and 10%
  Total Cell Count: 865 and 882
[6]
  Population Apoptotic (%): 32% and 30%
  Population Fragmented Nuclei (%): 10% and 13%
  Population Healthy Nuclei (%): 79% and 78%
  Population Hoechst High Intensity Objects (%): 10% and 5%
  Population Membrane Permeable-Phenotype (%): 0%
  Population Mitochondria Different-Phenotype (%): 50% and 37%
  Population Mitotic Cells (%): 67% and 69%
  Population Normal (%): 89% and 94%
  Population Pyknosed Nuclei (%): 9% and 8%
  Population Tubulin-Different-Phenotype (%): 28% and 18%
  Total Cell Count: 506 and 595

## CC[C@H](Nc1ncnc2[nH]cnc12)c1nc2cccc(F)c2c(=O)n1-c1ccccc1 [IDELALISIB]
[1]
  Population Apoptotic (%): 9.6% and 7.3%
  Population Fragmented Nuclei (%): 0.69% and 2.22%
  Population Healthy Nuclei (%): 58.33% and 21.67%
  Population Hoechst High Intensity Objects (%): 0%
  Population Membrane Permeable-Phenotype (%): 1.19% and 0%
  Population Mitochondria Different-Phenotype (%): 34.13% and 17.95%
  Population Mitotic Cells (%): 90.4% and 92.7%
  Population Normal (%): 100%
  Population Pyknosed Nuclei (%): 40.97% and 76.11%
  Total Cell Count: 432 and 180
[2]
  Population Apoptotic (%): 16.78% and 14.29%
  Population Fragmented Nuclei (%): 0.89% and 4.58%
  Population Hoechst High Intensity Objects (%): 0%
  Population Membrane Permeable-Phenotype (%): 0% and 7.69%
  Population Mitochondria Different-Phenotype (%): 29.11% and 15.38%
  Population Mitotic Cells (%): 83.22% and 85.71%
  Population Normal (%): 100%
  Population Pyknosed Nuclei (%): 63.84% and 86.93%
  Population Tubulin-Different-Phenotype (%): 34.18% and 38.46%
  Total Cell Count: 224 and 153
[3]
  Population Apoptotic (%): 20.57% and 16.42%
  Population Fragmented Nuclei (%): 1.62% and 1.42%
  Population Healthy Nuclei (%): 75.57% and 35.07%
  Population Hoechst High Intensity Objects (%): 0%
  Population Membrane Permeable-Phenotype (%): 1.07% and 0%
  Population Mitochondria Different-Phenotype (%): 15.42% and 12.16%
  Population Mitotic Cells (%): 79.43% and 83.58%
  Population Normal (%): 100%
  Population Pyknosed Nuclei (%): 22.82% and 63.51%
  Population Tubulin-Different-Phenotype (%): 9.85% and 5.41%
  Total Cell Count: 618 and 211
[4]
  Population Apoptotic (%): 22.55% and 30.43%
  Population Fragmented Nuclei (%): 2.07% and 3.7%
  Population Healthy Nuclei (%): 62.76% and 25.31%
  Population Hoechst High Intensity Objects (%): 0.34% and 0%
  Population Membrane Permeable-Phenotype (%): 2.75% and 2.44%
  Population Mitochondria Different-Phenotype (%): 40.11% and 19.51%
  Population Mitotic Cells (%): 77.45% and 69.57%
  Population Normal (%): 99.66% and 100%
  Population Pyknosed Nuclei (%): 35.17% and 70.99%
  Population Tubulin-Different-Phenotype (%): 61.54% and 26.83%
  Total Cell Count: 291 and 162
[5]
  Population Apoptotic (%): 5.47% and 12.5%
  Population Fragmented Nuclei (%): 2.71% and 1.53%
  Population Healthy Nuclei (%): 87.1% and 67.82%
  Population Hoechst High Intensity Objects (%): 0% and 0.38%
  Population Membrane Permeable-Phenotype (%): 5.58% and 2.26%
  Population Mitochondria Different-Phenotype (%): 15.63% and 14.69%
  Population Mitotic Cells (%): 94.53% and 87.5%
  Population Normal (%): 100% and 99.62%
[6]
  Population Apoptotic (%): 17.44% and 25.24%
  Population Fragmented Nuclei (%): 2.23% and 1.97%
  Population Healthy Nuclei (%): 80.32% and 47.29%
  Population Hoechst High Intensity Objects (%): 0.2% and 0%
  Population Membrane Permeable-Phenotype (%): 6.31% and 1.04%
  Population Mitochondria Different-Phenotype (%): 64.39% and 55.21%
  Population Mitotic Cells (%): 82.56% and 74.76%
  Population Normal (%): 99.8% and 100%
  Population Pyknosed Nuclei (%): 17.44% and 50.74%
  Total Cell Count: 494 and 203
